This is an account of results in PMC8081378 (Mutagenesis, 2019).

What all share (type): cell-based, human
Data set [1] has as its system EpiDerm™ skin tissues. Briefly: reconstructed skin micronucleus.
In data set [2] the test system is Phenion®FT skin tissues. Briefly: DNA adduct formation by TLC 32P-postlabelling assay.
The subject of data set [3] is Phenion®FT skin tissues. Briefly: cytotoxicity in the skin comet assay. The essentials:
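Full-thickness tissues were cultured at the air–liquid interface (37°C, 5% CO₂). They were treated in triplicate with test compound ± APC in acetone (16 µl/cm²), either three times (48, 24 and 3 h) or once for 3 h. Afterwards, culture medium was kept at 4°C for adenylate kinase release. About 25% of each tissue was snap-frozen, homogenised in cold DPBS, heated (105°C, 5 min) and centrifuged; ATP was measured in the supernatant with a kit. Both measures were expressed relative to solvent control (100%).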

Data set [4] relates to Phenion®FT skin tissues. Briefly: 3D skin comet assay. As to conditions: for % tail DNA vs SC + APC: three treatments over 48 h in the presence of APC.
Data set [5] relates to EpiDerm™ skin tissues. Briefly: skin comet assay in EpiDerm skin tissues. The following applies: single 3 h treatment, doses ≥2 µg/cm^2, keratinocytes, data not shown.
In data set [6] the test system is EpiDerm™ skin tissues. Briefly: cytotoxicity in the RSMN assay. An outline of the steps: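 Skin tissues received test compound topically in 10 µl (16 µl/cm²) acetone, two or three times at 24 h intervals, in triplicate alongside solvent controls. Tissues were washed in DPBS, then DPBS-EDTA, and trypsinised (0.25% trypsin–0.02% EDTA, 15 min, 37°C) into single-cell suspensions. Viable cell count came from AO/DAPI staining with an automated counter, and % BN from AO staining over 500 cells/tissue. Both were expressed relative to solvent control; excessive cytotoxicity was a 55 ± 5 % reduction.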

With `CC(=O)Nc1ccc2c(c1)Cc1ccccc1-2` [2-AAF, 2-acetylaminofluorene], in data set [1] (topical, three doses over 72 h, up to 96 µg/cm^2), the “DNA damage in the RSMN assay (% MN-BN)” value was “did not significantly increase DNA damage”. In data set [1] (topical, two times over a 48-h period, doses up to 140 µg/cm^2, vs SC), the “MN formation (% MN-BN)” value is reported as “did not result in a significant increase in MN formation”. Further, in data set [2] (multiple exposures over 48 h), the “increase of adduct levels after multiple exposures over 48 h vs 3 h treatment” value is given as above 10 fold. Also, the “2-AAF-derived DNA adducts” value in data set [2] (single 3 h treatment, 50 and 150 µg/cm^2) is “minimal, but detectable”. Besides, the “DNA adduct level (RAL), up to” value in data set [2] (three treatments over 48 h) is recorded as ~ 10 adducts per 10^8 nucleotides. For the same compound, in data set [2] (three-treatment protocol, 150 µg/cm^2, with APC), the “DNA adduct levels in the presence of APC” value is “additional, but non-significant increase”. Besides, in data set [3] (three treatments over 48 h with APC), the “dose that exceeded the % ATP cytotoxicity threshold” value is listed as 75 µg/cm^2. For the same compound, the “% tail DNA vs SC + APC” value is recorded as “significant increase in the % tail DNA” in data set [4] (fibroblasts, both experiments, all doses tested) and “only statistically significant in one experiment” in data set [4] (keratinocytes, at 75 µg/cm^2).
Regarding `C[C@@]1(CO)[C@H](O)CC[C@@]2(C)[C@H]1CC[C@H]1C[C@@H]3C[C@@]12CC[C@]3(O)CO` [APC, aphidicolin], the “DNA damage (% tail DNA) vs SC group alone” value in data set [4] (APC alone, 5 µg/ml in medium 4 h before end of incubation) is “small non-significant increase in DNA damage”.
On to `CC(=O)N(O)c1ccc2c(c1)Cc1ccccc1-2` [N-OH-2-AAF, N-hydroxy-2-acetylaminofluorene], for which the “DNA damage in the RSMN assay (% MN-BN)” value in data set [1] (three treatments over 72 h, doses up to 0.8 µg/cm^2) is recorded as “did not cause a significant increase in DNA damage”; in data set [1] (two treatments over 48 h, doses up to 0.8 µg/cm^2), “did not cause a significant increase in DNA damage”. In data set [4] (single 3 h treatment, 4 µg/cm^2, keratinocytes and fibroblasts), the “% tail DNA” value is “significantly increased the % tail DNA”. In addition, the “DNA damage (% tail DNA) in the presence of APC vs compound alone” value in data set [4] (single 3 h treatment, 1 and 4 µg/cm^2, both cell types) is recorded as “further amplified”. Also, the “DNA damage in the skin comet assay” value in data set [5] was “highly significant dose-dependent increase in DNA damage”. Further, the “dose that exceeded the cytotoxicity threshold by % BN” value in data set [6] (two or three treatments over 48 h or 72 h) amounted to 0.8 µg/cm^2.
Consider `ONc1ccc2c(c1)Cc1ccccc1-2` [N-OH-2-AF, N-hydroxy-2-aminofluorene], for which the “micronuclei in the RSMN assay (% MN-BN)” value in data set [1] (three treatments over 72 h, at the two highest doses 0.85 and 1.3 µg/cm^2, P < 0.01) is reported as “significant change in micronuclei”. The “MN formation (% MN-BN)” value in data set [1] (two treatments over 48 h, up to 1.3 µg/cm^2) was “did not significantly increase MN formation”. In data set [2] (single 3 h treatment, 1 µg/cm^2), the “level of DNA adducts compared with N-OH-2-AAF at the same dose” value was “not significantly different”. Also, in data set [3] (single 3 h treatment in the presence of APC), the “cytotoxicity (% AK, % ATP)” value is “absence of excessive cytotoxicity”. Besides, the “potency in the skin comet assay compared with N-OH-2-AAF” value in data set [4] (single 3 h treatment) is reported as “more potent”. Further, the “near maximal level of DNA damage” value in data set [4] (single 3 h treatment, 1 µg/cm^2, keratinocytes and fibroblasts) is recorded as 60–80 % tail DNA. Besides, in data set [4] (single 3 h treatment, all three doses, both cell types), the “DNA damage (% tail DNA) in the presence of APC” value is “further amplified and reached near maximal levels”. In data set [4] (single 3 h treatment, doses of 0.25–4 µg/cm^2, keratinocytes and fibroblasts), the “DNA damage (% tail DNA)” value is reported as “robust, dose-responsive increase in DNA damage”. Also, the “cytotoxicity by % VCC” value in data set [6] (three treatments over 72 h, highest dose 1.3 µg/cm^2) was “approached the cytotoxicity threshold for % VCC at the highest dose”.
